Measurements from ChEMBL document CHEMBL4725261, “Design, synthesis and evaluation of carbamate-linked uridyl-based inhibitors of human ST6Gal I” (Bioorg Med Chem, 2020).

biological target: T1, Beta-galactoside alpha-2,6-sialyltransferase 1 (Homo sapiens, UniProt P15907); assay: Inhibition of recombinant human N-terminal 6His-tagged ST6Gal-1 (Glu44 to Cys406 residues); conditions: not given
T1 sequence (P15907 whole entry): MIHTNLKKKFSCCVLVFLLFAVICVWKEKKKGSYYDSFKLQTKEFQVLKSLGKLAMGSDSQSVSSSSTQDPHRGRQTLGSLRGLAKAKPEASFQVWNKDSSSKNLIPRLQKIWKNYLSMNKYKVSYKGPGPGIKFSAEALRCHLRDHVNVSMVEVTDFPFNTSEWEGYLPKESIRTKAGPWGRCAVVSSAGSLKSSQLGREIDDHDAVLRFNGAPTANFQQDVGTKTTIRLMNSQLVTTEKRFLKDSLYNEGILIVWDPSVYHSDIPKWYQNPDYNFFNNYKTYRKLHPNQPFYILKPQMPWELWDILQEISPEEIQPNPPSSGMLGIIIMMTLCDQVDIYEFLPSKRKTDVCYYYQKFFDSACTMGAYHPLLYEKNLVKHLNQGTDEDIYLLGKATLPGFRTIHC
Summary of the method: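 Recombinant human ST6Gal I activity was measured in a luminescence microplate assay, and inhibition was expressed as Ki.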

SMILES | Ki
O=C(NC[C@H]1O[C@@H](n2ccc(=O)[nH]c2=O)[C@H](O)[C@@H]1O)OC(c1ccc(OC2CCCC2)cc1)P(=O)([O-])[O-].[Na+].[Na+] (stereo in doubt; 28i-(s)) | 55.5 µM
O=C(NC[C@H]1O[C@@H](n2ccc(=O)[nH]c2=O)[C@H](O)[C@@H]1O)OC(c1ccc(F)cc1)P(=O)([O-])[O-].[Na+].[Na+] (stereo in doubt; 28c-(s)) | 306 µM
O=C(NC[C@H]1O[C@@H](n2ccc(=O)[nH]c2=O)[C@H](O)[C@@H]1O)OC(c1ccc(F)cc1)P(=O)(O)O (stereo in doubt; 28c-(l)) | 1.1 µM
O=C(NC[C@H]1O[C@@H](n2ccc(=O)[nH]c2=O)[C@H](O)[C@@H]1O)OC(c1cc2ccccc2s1)P(=O)([O-])[O-].[Na+].[Na+] (stereo in doubt; 28k-(s)) | 8.5 µM
O=C(NC[C@H]1O[C@@H](n2ccc(=O)[nH]c2=O)[C@H](O)[C@@H]1O)OC(c1cccc(F)c1)P(=O)([O-])[O-].[Na+].[Na+] (stereo in doubt; 28d-(s)) | 19.2 µM
CCCOc1cccc(C(OC(=O)NC[C@H]2O[C@@H](n3ccc(=O)[nH]c3=O)[C@H](O)[C@@H]2O)P(=O)(O)O)c1 (stereo in doubt; 28e-(l)) | 20.3 µM
O=C(NC[C@H]1O[C@@H](n2ccc(=O)[nH]c2=O)[C@H](O)[C@@H]1O)OC(c1ccc(OC2CCCC2)cc1)P(=O)(O)O (stereo in doubt; 28i-(l)) | 11.5 µM

test system: MIA PaCa-2; assay: Cytotoxicity against human MIA PaCa-2 cells assessed as reduction in cell viability at 200 uM after 24 to 48 hrs by MTS assay; assay type: cell-based; conditions: mia paca-2, 200 µM, time 24-48 hrs

SMILES | Activity
COc1cccc(C(OC(=O)NC[C@H]2O[C@@H](n3ccc(=O)[nH]c3=O)[C@H](O)[C@@H]2O)P(=O)([O-])[O-])c1.[Na+].[Na+] (stereo in doubt; 28f-(s)) | Non-Toxic
O=C(NC[C@H]1O[C@@H](n2ccc(=O)[nH]c2=O)[C@H](O)[C@@H]1O)OC(c1ccc(OC2CCCC2)cc1)P(=O)([O-])[O-].[Na+].[Na+] (stereo in doubt; 28i-(s)) | Non-Toxic
O=C(NC[C@H]1O[C@@H](n2ccc(=O)[nH]c2=O)[C@H](O)[C@@H]1O)OC(c1csc2ccccc12)P(=O)([O-])[O-].[Na+].[Na+] (stereo in doubt; 28l-(s)) | Non-Toxic
Nc1ccn([C@@H]2O[C@H](CNC(=O)OC(c3cccc(Oc4ccccc4)c3)P(=O)([O-])[O-])[C@@H](O)[C@H]2O)c(=O)n1.[Na+].[Na+] (stereo in doubt; 30-(s)) | Non-Toxic
O=C(NC[C@H]1O[C@@H](n2ccc(=O)[nH]c2=O)[C@H](O)[C@@H]1O)OC(c1ccc(F)cc1)P(=O)([O-])[O-].[Na+].[Na+] (stereo in doubt; 28c-(s)) | Non-Toxic
O=C(NC[C@H]1O[C@@H](n2ccc(=O)[nH]c2=O)[C@H](O)[C@@H]1O)OC(c1cccc(Oc2ccccc2)c1)P(=O)([O-])[O-].[Na+].[Na+] (stereo in doubt; 28a-(s)) | Non-Toxic
O=C(NC[C@H]1O[C@@H](n2ccc(=O)[nH]c2=O)[C@H](O)[C@@H]1O)OC(c1cc2ccccc2s1)P(=O)([O-])[O-].[Na+].[Na+] (stereo in doubt; 28k-(s)) | Non-Toxic
O=C(NC[C@H]1O[C@@H](n2ccc(=O)[nH]c2=O)[C@H](O)[C@@H]1O)OC(c1cccc(F)c1)P(=O)([O-])[O-].[Na+].[Na+] (stereo in doubt; 28d-(s)) | Non-Toxic
O=C(NC[C@H]1O[C@@H](n2ccc(=O)[nH]c2=O)[C@H](O)[C@@H]1O)OC(c1ccc(F)c(Oc2ccccc2)c1)P(=O)([O-])[O-].[Na+].[Na+] (stereo in doubt; 28b-(s)) | Non-Toxic
O=C(NC[C@H]1O[C@@H](n2ccc(=O)[nH]c2=O)[C@H](O)[C@@H]1O)OC(c1ccccc1)P(=O)([O-])[O-].[Na+].[Na+] (stereo in doubt; 28j-(s)) | Non-Toxic
COc1ccc(C(OC(=O)NC[C@H]2O[C@@H](n3ccc(=O)[nH]c3=O)[C@H](O)[C@@H]2O)P(=O)([O-])[O-])cc1.[Na+].[Na+] (stereo in doubt; 28g-(s)) | Non-Toxic
COc1ccc(C(OC(=O)NC[C@H]2O[C@@H](n3ccc(=O)[nH]c3=O)[C@H](O)[C@@H]2O)P(=O)([O-])[O-])cc1OC1CCCC1.[Na+].[Na+] (stereo in doubt; 28h-(s)) | Non-Toxic
CCCOc1cccc(C(OC(=O)NC[C@H]2O[C@@H](n3ccc(=O)[nH]c3=O)[C@H](O)[C@@H]2O)P(=O)([O-])[O-])c1.[Na+].[Na+] (stereo in doubt; 28e-(s)) | Non-Toxic

biological target: T2, Beta-galactoside alpha-2,6-sialyltransferase 1 (Rattus norvegicus, UniProt P13721); assay: Inhibition of rat liver ST6Gal-1 by HPLC-based assay; conditions: not given
T2 sequence (P13721 whole entry): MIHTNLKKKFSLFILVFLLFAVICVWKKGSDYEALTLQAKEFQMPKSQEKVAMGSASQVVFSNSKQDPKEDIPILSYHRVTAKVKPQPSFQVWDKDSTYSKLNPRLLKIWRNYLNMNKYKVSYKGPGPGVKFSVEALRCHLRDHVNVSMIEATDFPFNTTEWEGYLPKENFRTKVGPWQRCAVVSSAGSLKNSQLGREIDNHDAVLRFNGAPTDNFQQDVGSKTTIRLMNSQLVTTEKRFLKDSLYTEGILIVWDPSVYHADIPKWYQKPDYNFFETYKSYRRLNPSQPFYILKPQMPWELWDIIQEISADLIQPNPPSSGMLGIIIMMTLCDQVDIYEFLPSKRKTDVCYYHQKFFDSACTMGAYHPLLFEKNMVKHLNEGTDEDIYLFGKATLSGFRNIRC

Ki | SMILES
0.029 µM | CC(=O)N[C@H]1[C@@H](Oc2ccccc2)OC([C@@H](OP(=O)(O)OC[C@H]2O[C@@H](n3ccc(N)nc3=O)[C@H](O)[C@@H]2O)P(=O)(O)O)=C[C@@H]1O

biological target: T2, Beta-galactoside alpha-2,6-sialyltransferase 1; assay: Inhibition of rat liver ST6Gal-1 using […] measured up to 20 mins by HPLC analysis; conditions: not given

Ki | SMILES
0.07 µM | Nc1ccn([C@@H]2O[C@H](COP(=O)(O)O[C@@H](c3cccc(Oc4ccccc4)c3)P(=O)(O)O)[C@@H](O)[C@H]2O)c(=O)n1

biological target: T1, Beta-galactoside alpha-2,6-sialyltransferase 1; assay: Displacement of fluorescent probe from human ST6Gal-1 by fluorescence polarization assay; conditions: not given

Kd | SMILES
0.022 µM | Nc1ccn([C@@H]2O[C@H](COP(=O)(O)O[C@@H](c3cccc(NC(=O)c4ccc(C(=O)O)c(-c5c6ccc(=O)cc-6oc6cc(O)ccc56)c4)c3)P(=O)(O)O)[C@@H](O)[C@H]2O)c(=O)n1
0.009 µM | Nc1ccn([C@@H]2O[C@H](COP(=O)(O)O[C@H](c3cccc(NC(=O)c4ccc(C(=O)O)c(-c5c6ccc(=O)cc-6oc6cc(O)ccc56)c4)c3)P(=O)(O)O)[C@@H](O)[C@H]2O)c(=O)n1
